# Assay outcomes as filed in PubChem.
# Shown are actives, neighbours in structure and some others; about 1% of the full set was active somewhere.
# LYPLA2 counter: blocks human lysophospholipase 2, a PME1 counter-screen. O95372. recombinant LYPLA2, FP-Rh probe fluorescence polarization. inhibition, % at 5.9 µM. actives 0.38% (n = 320,000);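 active = inhibition above the screen-wide mean plus 3 SD, limit set per campaign, cut at about 26% in these data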;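 note: 0% = LYPLA2 with DMSO and 100% = wells lacking LYPLA2 enzyme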
# Target sequence (O95372 whole entry, looked up): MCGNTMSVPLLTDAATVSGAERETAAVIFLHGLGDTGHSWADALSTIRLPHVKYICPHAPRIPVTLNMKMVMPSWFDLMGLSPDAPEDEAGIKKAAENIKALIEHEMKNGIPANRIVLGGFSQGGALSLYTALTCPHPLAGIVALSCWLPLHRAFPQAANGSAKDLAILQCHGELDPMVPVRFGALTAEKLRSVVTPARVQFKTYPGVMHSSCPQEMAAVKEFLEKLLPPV
# PREPL inh: inhibitors of human prolyl oligopeptidase-like enzyme PREPL; inhibition, % at 5.96 µM; AID 2751; recombinant PREPL, fluorescence polarization activity-based probe; actives 0.68% (n = 320,000); in the data active = inhibition above about 43%;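 note: 0% = enzyme with DMSO and 100% = wells lacking enzyme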
# LYPLA1 counter: counter-screen for PME1 inhibitors: inhibitors of human LYPLA1; O75608; recombinant LYPLA1, FP-Rh probe fluorescence polarization; inhibition, % at 5.9 µM; actives 0.16% (n = 320,000); AID 2174;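 active = inhibition above the mean of all tested compounds plus 3 SD, set per campaign, cut at about 14% in these data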;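 note: inhibitors block serine hydrolase probe labeling of LYPLA1 so polarization falls; 0% = enzyme with DMSO and 100% = wells lacking LYPLA1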
# proCasp3 act: activates human procaspase-3. actives 0.11% (n = 330,000). recombinant procaspase-3 D3A, Ac-DEVD-pNA absorbance 405 nm. P42574. AID 463141. activation, % at 8.5 µM;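 active = activation above the mean of all tested compounds plus 3 SD, cut at about 21% in these data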;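 note: 0% = DMSO alone and 100% = DMSO wells spiked with extra 5 µM PC-3 D3A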
#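 material = Procaspase-3 D3A mutant | probe or stimulus = Ac-DEVD-pNA | compound = single dose, 8.5 µM nominal compound, 0.8% DMSO | timing = 1 h preincubation, 2 h reaction | measured by = 405 nm absorbance of p-nitroaniline, reads at 0 and 120 min | benchmarks = DMSO-only low control, 5 µM PC-3 D3A high control | repeats = singlicate, each compound tested once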
# proCasp7 act: counter-screen: procaspase-7 (human) activation; P55210; recombinant procaspase-7, Ac-DEVD-pNA absorbance 405 nm; D23A/D198A/D206A triple mutant, cannot self-cleave; scale: DMSO 0, 5 µM enzyme 100; activation, % at 8.5 µM; actives 0.093% (n = 330,000);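 active = percent activation above the screen-wide mean plus 3 SD, cut at about 25% in these data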
# Target sequence (P55210 whole entry D23A/D198A/D206A): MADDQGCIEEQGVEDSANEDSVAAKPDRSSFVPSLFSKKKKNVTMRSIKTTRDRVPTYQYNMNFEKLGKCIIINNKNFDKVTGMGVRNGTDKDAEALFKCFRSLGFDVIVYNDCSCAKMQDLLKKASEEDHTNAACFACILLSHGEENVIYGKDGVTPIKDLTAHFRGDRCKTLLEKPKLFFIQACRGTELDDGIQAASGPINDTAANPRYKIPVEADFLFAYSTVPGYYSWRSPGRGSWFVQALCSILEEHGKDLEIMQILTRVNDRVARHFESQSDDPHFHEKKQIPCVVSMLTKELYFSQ
#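 Detection: p-Nitroaniline absorbance at 405 nm, read at 0 and 120 min; system: Uncleavable procaspase-7 mutant enzyme; evaluation: % activation from two-timepoint absorbance difference, scaled to controls; times: 1 h enzyme–compound preincubation and 2 h substrate reaction, both 25 °C; buffer or medium: Zinc-free HEPES pH 7.4 with 300 mM NaCl, 0.01% Triton X-100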
# LYPLA2 conf: LYPLA2 (human) inhibition, confirmation counter-screen; recombinant LYPLA2, FP-Rh probe fluorescence polarization; inhibition, % at 5.9 µM; AID 2232; actives 72% (n = 1,100); shares compounds with LYPLA2 counter;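 active = mean inhibition across replicates above the hit cutoff set in the primary screen, cut at about 26% in these data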;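 note: blocked labeling of the enzyme by serine hydrolase FP-Rh probe lowers polarization; 0% = enzyme with DMSO and 100% = wells lacking LYPLA2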
# LYPLA2 gel ABPP: LYPLA2 (human) inhibition, late stage results | shares compounds with LYPLA2 counter | rhLYPLA2 in mouse brain proteome, gel ABPP FP-Rh | inhibition, % at 20 µM | actives 30% (n = 150) | AID 652029;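 active = inhibition of LYPLA2 enzyme probe labeling above about 50%, limit read from the data; inactive = inhibition below that limit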;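 note: loss of FP-Rh probe labeling of the LYPLA2 gel band measured as band density; 0% = DMSO only control band and 100% = blank gel background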
# The depositor's hits bear a star; . = no result shown.
SMILES,LYPLA2 counter,PREPL inh,LYPLA1 counter,proCasp3 act,proCasp7 act,LYPLA2 conf,others
O=C1CC(c2ccc(OCCCCCOc3ccc(C4CC(=O)NC4=O)cc3)cc2)C(=O)N1 (stereo not given),40*,3,4,1,-9,53*,LYPLA2 gel ABPP=32
CC1=C(C(=O)OC2CCCC2)C(c2coc3ccc(C)cc3c2=O)C2=C(CCCC2=O)N1 (stereo not given),2,17,-3,11,14,.,
O=C(Nc1ccc(N2CCN(C(=O)c3ccco3)CC2)c(Cl)c1)c1c(F)c(F)c(F)c(F)c1F,62*,9,1,-20,-2,64*,LYPLA2 gel ABPP=50*
Cc1nn(-c2ccccc2)c(Cl)c1/C=N/Nc1ccc(S(=O)(=O)Nc2ccccc2C(=O)O)cc1[N+](=O)[O-],28*,38,1,7,-10,13,
Cc1ccc(S(=O)(=O)N(C)CC(=O)O/N=C(\N)c2ccc([N+](=O)[O-])cc2)cc1,67*,-37,7,2,2,58*,LYPLA2 gel ABPP=0
COc1ccccc1Oc1ccc2c(c1)C(=O)N(c1cccc(O)c1)C2=O,51*,5,-9,1,5,51*,LYPLA2 gel ABPP=34
COc1ccc(/C=C2\Oc3cc(OCC(=O)N4CCC[C@H]4C(=O)O)ccc3C2=O)c(OC)c1,2,-5,-2,3,8,.,
CC(=O)N(CCc1ccccc1)Cc1cc2cc(C)ccc2[nH]c1=O,3,-24,1,8,4,.,
O=C(OCC(=O)N1CCc2ccccc21)c1ccccc1[N+](=O)[O-],49*,4,-3,-4,-1,56*,
CC(=O)c1ccc(OCc2cc(C(=O)NC(C)c3cnn(C)c3)no2)cc1 (stereo not given),30*,5,5,5,-7,22,
CCOC(=O)C1CCN(C2=NC(=O)/C(=C/c3ccc(Cl)cc3)S2)CC1,31*,18,4,0,2,35*,
COc1ccc(N2CCN(C(=O)C3CCN(S(=O)(=O)c4ccc5c(c4)oc(=O)n5C)CC3)CC2)cc1,32*,-1,3,10,9,41*,
O=C(c1cc(COc2ccc(F)cc2Cl)on1)N1CCC(c2ccncc2)CC1,33*,4,6,3,2,30*,
Cc1ccc(OCC(=O)NCc2ccccc2)c([N+](=O)[O-])n1,54*,3,3,-8,7,-5,
CCOCCCNC(=O)Cc1ccc(F)cc1,17,5,7,4,-6,.,
O=C(NC1CCc2ccccc21)c1cc(COc2cncc(Cl)c2)on1 (stereo not given),43*,19,4,0,9,33*,
O=C(NC1CCOCC1)C1CCC(=O)N(Cc2cccc(C(F)(F)F)c2)C1 (stereo not given),3,2,-1,1,8,.,
COC(=O)C1=C(CS(=O)(=O)c2ccccc2)NC(=O)NC1c1ccc(OC)c(OC)c1 (stereo not given),32*,-3,-2,3,-4,-1,
COc1ccc(-n2c(C)cc(C(=O)Cn3c(NCCO)nc4ccccc43)c2C)cc1,56*,6,2,3,-1,62*,LYPLA2 gel ABPP=29
COc1cccc(CN(C)C(=O)c2ccc(COc3ccc(Cl)cc3)cc2)c1OC,21,22,3,1,-13,.,
Cc1cccc(NC(=O)CN2C(=O)S/C(=C\c3cccn3-c3cccc(C(=O)O)c3)C2=O)c1,67*,4,-5,-1,6,63*,LYPLA2 gel ABPP=94*
CC(=O)Nc1ccc(NC(=O)C(C)OC(=O)C23CC4CC(CC(Cl)(C4)C2)C3)cc1 (stereo not given),.,11,.,9,1,.,
O=C(CSC1=NS(=O)(=O)c2ccccc2N1)N1CCCCC1,7,-1,6,-3,-15,.,
CN(CC(=O)O/N=C(\N)c1ccc([N+](=O)[O-])cc1)S(=O)(=O)c1ccccc1,29*,-31,-1,9,2,18,
O=C(c1ccc(N2CCN(C3CC(=O)N(c4ccc(F)cc4)C3=O)CC2)cc1)c1cccnc1 (stereo not given),35*,8,6,4,-4,32*,
SMILES,LYPLA2 counter,PREPL inh,LYPLA1 counter,proCasp3 act,proCasp7 act,LYPLA2 conf,others
CC(=O)c1cccc(NC(=O)C2CCCN(S(C)(=O)=O)C2)c1 (stereo not given),5,6,-1,11,9,.,
Cc1cc(Cl)ccc1Oc1ccc(C(N)=O)cc1[N+](=O)[O-],1,3,-3,-3,5,.,
O=S(=O)(c1ccc(-c2csc(Nc3ccc(Br)cc3)n2)cc1)N1CCCC1,53*,6,8,6,4,-13,
CN(Cc1nc(-c2ccccn2)no1)S(=O)(=O)c1ccc(Cl)cc1,28*,-1,2,0,8,26*,
COc1ccccc1C(=O)NC(=S)Nc1ccc(N2CCN(C(=O)c3ccco3)CC2)cc1,27*,33,2,-7,-10,26,
COC(=O)c1ccc(NC(=O)C2CC(=O)OC2c2ccccc2)cc1 (stereo not given),-1,-2,-1,4,2,.,
COc1ccc(-c2noc3c2-c2nc(-c4ccccc4)sc2CC3)cc1,-14,1,-5,1,-18,.,
FC(F)Oc1ccc(-c2csc(=Nc3cccnc3)n2CC2CCCO2)cc1 (stereo not given),-1,20,1,7,0,.,
CCOc1ccc(N2C(=O)CC(N3CCN(c4ccc(C(=O)c5ccncc5)cc4)CC3)C2=O)cc1 (stereo not given),29*,3,5,-5,-10,20,
COc1cccc(NC(=O)COC(=O)c2c(C)nn(-c3ccccc3)c2C)c1,49*,3,-5,9,-5,42*,
Cc1cc(C)cc(C(=O)NC(=S)Nc2ccc(Cc3ccncc3)cc2)c1,34*,1,-2,9,5,41*,
Cc1ccc(S(=O)(=O)N(C)c2ccc(C)c([N+](=O)[O-])c2)cc1,-1,-14,-1,-6,-6,.,
COc1ccc(-c2ccnc(-c3ccc(OCCCF)cc3)n2)cc1,-15,-1,-9,-4,-1,.,
CC(=O)Nc1ccc(S(=O)(=O)NC(CC(=O)N(C)Cc2ccccc2)C(C)C)cc1 (stereo not given),1,4,1,-7,6,.,
COc1ccc(OCCOc2ccc(S(=O)(=O)N3CCCC3)cc2[N+](=O)[O-])cc1,30*,15,-2,5,7,30*,
Cc1ccc(C(=O)N2CCN(C)CC2)cc1S(=O)(=O)N1CCCCCC1,27*,4,1,0,10,-4,
O=C1CC(c2cccc(Cl)c2)CC(O)=C1C=NC1CCCC1 (stereo not given),6,5,2,3,1,.,
